Results taken from ChEMBL document CHEMBL1255198, “Expanding the diversity of allosteric bcr-abl inhibitors” (J Med Chem, 2010).

Assay: Inhibition of Bcr-Abl E255K mutant in mouse BA/F3 cells assessed as cell growth inhibition
Conditions: BaF3

`FC(F)(F)Oc1ccc(Nc2ncnc3c2ccn3CCN2CCOCC2)cc1` and `OCCn1ncc2c(Nc3ccc(OC(F)(F)F)cc3)ncnc21` are within 1.5-fold of each other in EC50: 1.22 µM for the first, 1.61 µM for the second.

`NS(=O)(=O)c1ccc(-c2cc(Nc3ccc(OC(F)(F)F)cc3)ncn2)cc1` and `CS(=O)(=O)Nc1ccc(-c2cc(Nc3ccc(OC(F)(F)F)cc3)ncn2)cc1` are within 1.5-fold of each other in EC50: 0.31 µM for the first, 0.36 µM for the second.

`FC(F)(F)Oc1ccc(Nc2cc(-c3cn[nH]c3)ncn2)cc1` and `NC(=O)c1cccc(-c2cc(Nc3ccc(OC(F)(F)F)cc3)ncn2)c1` are within 1.5-fold of each other in EC50: 0.52 µM for the first, 0.6 µM for the second.

Going from `O=C(NCCO)c1cccc(-c2cc(Nc3ccc(OC(F)(F)F)cc3)ncn2)c1` to `CN1CCN(C(=O)c2cc3c(Nc4ccc(OC(F)(F)F)cc4)ncnc3s2)CC1`, the EC50 rises from 0.58 µM to 1.33 µM (2.3-fold). The first is the more potent here.

In the case of `CC(C)(C)n1ncc2c(Nc3ccc(OC(F)(F)F)cc3)ncnc21`, the EC50 is reported as 0.5 µM.

Assay: Cytotoxicity against mouse BA/F3 cells
Format: cell-based
Conditions: BaF3
Summary of the method: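 Parental IL-3-dependent murine Ba/F3 cells grown at 37 °C, 5% CO₂ in RPMI 1640 with 10% FBS, 1% L-glutamine and 10% WEHI-conditioned medium as IL-3 source. Growth after 48 h read by CellTiter-Glo luminescence.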

Compared with `O=C(c1cc2c(Nc3ccc(OC(F)(F)F)cc3)ncnc2s1)N1CCN(N2CCCC2)CC1`, `CN1CCN(C(=O)c2cc3c(Nc4ccc(OC(F)(F)F)cc4)ncnc3s2)CC1` is 2.1-fold lower in EC50: 5.77 µM for the first, 2.69 µM for the second.

`FC(F)(F)Oc1ccc(Nc2ncnc3[nH]ncc23)cc1` and `FC(F)(F)Oc1ccc(Nc2ncnc3[nH]ccc23)cc1` cannot be ordered by EC50: greater than 10 µM for the first, greater than 10 µM for the second.

`FC(F)(F)Oc1ccc(Nc2ncnc3c2cnn3CC2CCOC2)cc1` (stereo not drawn) and `CCn1ncc2c(Nc3ccc(OC(F)(F)F)cc3)ncnc21` cannot be ordered by EC50: greater than 10 µM for the first, greater than 10 µM for the second.

`CCn1cc2c(Nc3ccc(OC(F)(F)F)cc3)ncnc2n1` and `CCCn1cc2c(Nc3ccc(OC(F)(F)F)cc3)ncnc2n1` cannot be ordered by EC50: greater than 10 µM for the first, greater than 10 µM for the second.

`COC(=O)c1cc2c(Nc3ccc(OC(F)(F)F)cc3)ncnc2s1` and `O=C(O)c1cc2c(Nc3ccc(OC(F)(F)F)cc3)ncnc2s1` cannot be ordered by EC50: greater than 10 µM for the first, greater than 10 µM for the second.

Compared with `Cc1nc(NCCN2CCOCC2)cc(Nc2ccc(OC(F)(F)F)cc2)n1`, `FC(F)(F)Oc1ccc(Nc2cc(NCCN3CCOCC3)ncn2)cc1` is higher in EC50: 1.11 µM for the first, greater than 10 µM for the second.

`Cn1cc(-c2cc(Nc3ccc(OC(F)(F)F)cc3)ncn2)cn1` and `CC(C)Cn1cc(-c2cc(Nc3ccc(OC(F)(F)F)cc3)ncn2)cn1` cannot be ordered by EC50: greater than 10 µM for the first, greater than 10 µM for the second.

`FC(F)(F)Oc1ccc(Nc2ncnc3c2cnn3Cc2ccncc2)cc1` and `FC(F)(F)Oc1ccc(Nc2ncnc3c2cnn3Cc2cccnc2)cc1` cannot be ordered by EC50: greater than 10 µM for the first, greater than 10 µM for the second.

`FC(F)(F)Oc1ccc(Nc2ncnc3c2ccn3CCN2CCOCC2)cc1` and `Cc1c(NCCN2CCOCC2)ncnc1Nc1ccc(OC(F)(F)F)cc1` cannot be ordered by EC50: greater than 10 µM for the first, greater than 10 µM for the second.

`NS(=O)(=O)c1ccc(-c2cc(Nc3ccc(OC(F)(F)F)cc3)ncn2)cc1` and `NS(=O)(=O)c1cccc(-c2cc(Nc3ccc(OC(F)(F)F)cc3)ncn2)c1` cannot be ordered by EC50: greater than 10 µM for the first, greater than 10 µM for the second.

`Cc1c(-c2cc(Nc3ccc(OC(F)(F)F)cc3)ncn2)cnn1-c1ccccc1` and `NC(=O)c1ccccc1-c1cc(Nc2ccc(OC(F)(F)F)cc2)ncn1` cannot be ordered by EC50: greater than 10 µM for the first, greater than 10 µM for the second.

Compared with `OCCn1ncc2c(Nc3ccc(OC(F)(F)F)cc3)ncnc21`, `CCCn1ncc2c(Nc3ccc(OC(F)(F)F)cc3)ncnc21` is lower in EC50: greater than 10 µM for the first, 6.6 µM for the second. The second is the more potent here.

`Nc1cccc(-c2cc(Nc3ccc(OC(F)(F)F)cc3)ncn2)c1` and `NC(=O)c1cccc(-c2cc(Nc3ccc(OC(F)(F)F)cc3)ncn2)c1` cannot be ordered by EC50: greater than 10 µM for the first, greater than 10 µM for the second.

`NC(=O)CCn1ccc2c(Nc3ccc(OC(F)(F)F)cc3)ncnc21` and `COCCCNC(=O)CCn1ccc2c(Nc3ccc(OC(F)(F)F)cc3)ncnc21` cannot be ordered by EC50: greater than 10 µM for the first, greater than 10 µM for the second.

`FC(F)(F)Oc1ccc(Nc2cc(-c3cn[nH]c3)ncn2)cc1` and `FC(F)(F)Oc1ccc(Nc2cc(-c3ccncc3)ncn2)cc1` cannot be ordered by EC50: greater than 10 µM for the first, greater than 10 µM for the second.

`FC(F)(F)Oc1ccc(Nc2cncc(NCCN3CCOCC3)n2)cc1` and `FC(F)(F)Oc1ccc(Nc2ccc(NCCN3CCOCC3)nn2)cc1` cannot be ordered by EC50: greater than 10 µM for the first, greater than 10 µM for the second.

Going from `FC(F)(F)Oc1ccc(Nc2cc(-c3ccc4[nH]ccc4c3)ncn2)cc1` to `FC(F)(F)Oc1ccc(Nc2cc(-c3cccc4[nH]ccc34)ncn2)cc1`, the EC50 falls from greater than 10 µM to 3.79 µM.

`FC(F)(F)Oc1ccc(Nc2ccnc(NCCN3CCOCC3)n2)cc1` and `FC(F)(F)Oc1ccc(Nc2nccc(NCCN3CCOCC3)n2)cc1` cannot be ordered by EC50: greater than 10 µM for the first, greater than 10 µM for the second.

`CN(c1ccc(OC(F)(F)F)cc1)c1cc(-c2ccncc2)ncn1` and `FC(F)(F)c1ccc(Nc2cc(-c3ccncc3)ncn2)cc1` cannot be ordered by EC50: greater than 10 µM for the first, greater than 10 µM for the second.

`COc1ccc(Cn2ccc3c(Nc4ccc(OC(F)(F)F)cc4)ncnc32)cc1` and `Cn1ccc2c(Nc3ccc(OC(F)(F)F)cc3)ncnc21` cannot be ordered by EC50: greater than 10 µM for the first, greater than 10 µM for the second.

`CS(=O)(=O)c1cccc(-c2cc(Nc3ccc(OC(F)(F)F)cc3)ncn2)c1` and `CNC(=O)c1cccc(-c2cc(Nc3ccc(OC(F)(F)F)cc3)ncn2)c1` cannot be ordered by EC50: greater than 10 µM for the first, greater than 10 µM for the second.

Compared with `FC(F)(F)Oc1ccc(Nc2ncnc3nn(C4CCCCC4)cc23)cc1`, `FC(F)(F)Oc1ccc(Nc2ncnc3c2cnn3C2CCCCC2)cc1` is lower in EC50: greater than 10 µM for the first, 9.3 µM for the second.

`O=C(c1cccc(-c2cc(Nc3ccc(OC(F)(F)F)cc3)ncn2)c1)N1CCOCC1` and `O=C(NCCN1CCOCC1)c1cccc(-c2cc(Nc3ccc(OC(F)(F)F)cc3)ncn2)c1` cannot be ordered by EC50: greater than 10 µM for the first, greater than 10 µM for the second.

Compared with `NC(=O)Cn1ncc2c(Nc3ccc(OC(F)(F)F)cc3)ncnc21`, `NC(=O)Cn1cc2c(Nc3ccc(OC(F)(F)F)cc3)ncnc2n1` is higher in EC50: 3.3 µM for the first, greater than 10 µM for the second.

Going from `CS(=O)(=O)Nc1ccc(-c2cc(Nc3ccc(OC(F)(F)F)cc3)ncn2)cc1` to `NC(=O)c1ccc(-c2cc(Nc3ccc(OC(F)(F)F)cc3)ncn2)cc1`, the EC50 rises from 2.21 µM to greater than 10 µM. The first is the more potent here.

`FC(F)(F)Oc1ccc(Oc2cc(NCCN3CCOCC3)ncn2)cc1` and `FC(F)(F)Oc1ccc(-c2cc(NCCN3CCOCC3)ncn2)cc1` cannot be ordered by EC50: greater than 10 µM for the first, greater than 10 µM for the second.

Going from `FC(F)(F)Oc1ccc(Nc2cc(-c3ccnc4[nH]ccc34)ncn2)cc1` to `Cc1nc(-c2cc(Nc3ccc(OC(F)(F)F)cc3)ncn2)cs1`, the EC50 rises from 6.85 µM to greater than 10 µM.

`FC(F)(F)c1ccc(Nc2cc(NCCN3CCOCC3)ncn2)cc1` and `FC(F)(F)Oc1ccc(Nc2cc(NCCCN3CCOCC3)ncn2)cc1` cannot be ordered by EC50: greater than 10 µM for the first, greater than 10 µM for the second.

`FC(F)(F)Oc1ccc(Nc2cc(-c3cnn(Cc4cccnc4)c3)ncn2)cc1` and `FC(F)(F)Oc1ccc(Nc2ncnc3nn(Cc4cccnc4)cc23)cc1` cannot be ordered by EC50: greater than 10 µM for the first, greater than 10 µM for the second.

`OCc1cc2c(Nc3ccc(OC(F)(F)F)cc3)ncnc2s1` and `CCNC(=O)c1cc2c(Nc3ccc(OC(F)(F)F)cc3)ncnc2s1` cannot be ordered by EC50: greater than 10 µM for the first, greater than 10 µM for the second.

Compared with `O=C(c1cc2c(Nc3ccc(OC(F)(F)F)cc3)ncnc2s1)N1CCNCC1`, `O=C(c1cc2c(Nc3ccc(OC(F)(F)F)cc3)ncnc2s1)N1CCC(O)CC1` is higher in EC50: 4.07 µM for the first, greater than 10 µM for the second. The first is the more potent here.

`FC(F)(F)Oc1ccc(Nc2ncnc3c2cnn3Cc2ccccc2)cc1` and `FC(F)(F)Oc1ccc(Nc2ncnc3nn(Cc4ccccc4)cc23)cc1` cannot be ordered by EC50: greater than 10 µM for the first, greater than 10 µM for the second.

`NC(=O)c1cccc(Nc2cc(Nc3ccc(OC(F)(F)F)cc3)ncn2)c1` and `NC(=O)c1cccc(Oc2cc(Nc3ccc(OC(F)(F)F)cc3)ncn2)c1` cannot be ordered by EC50: greater than 10 µM for the first, greater than 10 µM for the second.

`FC(F)(F)Oc1ccc(Nc2cc(N3CCOCC3)ncn2)cc1` and `FC(F)(F)Oc1ccc(Nc2cc(-n3ccnc3)ncn2)cc1` cannot be ordered by EC50: greater than 10 µM for the first, greater than 10 µM for the second.

`OCCn1cc2c(Nc3ccc(OC(F)(F)F)cc3)ncnc2n1` and `O=C(NCCO)c1cc2c(Nc3ccc(OC(F)(F)F)cc3)ncnc2s1` cannot be ordered by EC50: greater than 10 µM for the first, greater than 10 µM for the second.

`O=C(NCCO)c1cccc(-c2cc(Nc3ccc(OC(F)(F)F)cc3)ncn2)c1` and `Cc1nn(C)c(C)c1-c1cc(Nc2ccc(OC(F)(F)F)cc2)ncn1` cannot be ordered by EC50: greater than 10 µM for the first, greater than 10 µM for the second.

`NC(=O)c1ccc(Cn2ncc3c(Nc4ccc(OC(F)(F)F)cc4)ncnc32)cc1` and `Cc1nc(C)c(Cn2ncc3c(Nc4ccc(OC(F)(F)F)cc4)ncnc32)s1` cannot be ordered by EC50: greater than 10 µM for the first, greater than 10 µM for the second.

`FC(F)(F)Oc1cccc(Nc2cc(NCCN3CCOCC3)ncn2)c1` and `FC(F)(F)Oc1ccc(CNc2cc(NCCN3CCOCC3)ncn2)cc1` cannot be ordered by EC50: greater than 10 µM for the first, greater than 10 µM for the second.

`COc1ccc(Nc2cc(-c3ccncc3)ncn2)cc1` and `Fc1ccc(Nc2cc(-c3ccncc3)ncn2)cc1` cannot be ordered by EC50: greater than 10 µM for the first, greater than 10 µM for the second.

Going from `FC(F)(F)c1ccc(Nc2cc(-c3ccncc3)ncn2)cn1` to `CC(C)(C)n1ncc2c(Nc3ccc(OC(F)(F)F)cc3)ncnc21`, the EC50 falls from greater than 10 µM to 7.3 µM.

`COc1ccc(Nc2cc(NCCN3CCOCC3)ncn2)cc1` and `FC(F)(F)Oc1ccc(Nc2ncnc(NCCN3CCOCC3)n2)cc1` cannot be ordered by EC50: greater than 10 µM for the first, greater than 10 µM for the second.

Going from `CN(c1ccc(OC(F)(F)F)cc1)c1cc(NCCN2CCOCC2)ncn1` to `Cc1ccc(C(=O)Nc2cccc(C(F)(F)F)c2)cc1NC(=O)c1cc2c(Nc3ccc(OC(F)(F)F)cc3)ncnc2s1`, the EC50 falls from greater than 10 µM to 8.9 µM. The second is the more potent here.
